Measurements: ChEMBL document CHEMBL5260841, “Discovery of N-(4-(6-Acetamidopyrimidin-4-yloxy)phenyl)-2-(2-(trifluoromethyl)phenyl)acetamide (CHMFL-FLT3-335) as a Potent FMS-like Tyrosine Kinase 3 Internal Tandem Duplication (FLT3-ITD) Mutant Selective Inhibitor for Acute Myeloid Leukemia” (J Med Chem, 2019)
Activity calls are given as the source filed them. The rule behind the calls is not given here.

Legend:
[1] = AUC (0 to t) in Sprague-Dawley rat at 1 mg/kg, iv; format: ADME, organism-based; parameters: dose 1 mg/kg, route iv; conditions: in vivo
Outline: (§1)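 Sprague-Dawley rats dosed IV at 1 mg/kg or by oral gavage at 10 mg/kg. Parameters from plasma exposure: AUC(0-t), AUC(0-∞), MRT, T1/2, Tmax, Vz, CLz, Cmax. Values are mean ± SD from three animals.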

[2] = Clearance in Sprague-Dawley rat at 1 mg/kg, iv; format: ADME, organism-based; conditions: in vivo, read-out: CL(app) (converted); outline: as §1
[3] = Apparent volume of distribution in Sprague-Dawley rat at 10 mg/kg, po; format: ADME, organism-based; conditions: in vivo; outline: as §1
[4] = Cmax in Sprague-Dawley rat at 10 mg/kg, po; format: ADME, organism-based; parameters: dose 10 mg/kg, route po; conditions: in vivo; outline: as §1
MV4-11 [5] = experiment: Antitumor activity against human MV4-11 cells xenografted in nu/nu mouse assessed as inhibition of tumor growth at 50 mg/kg/day, po administered via gavage for 28 days relative to control; format: functional; conditions: MV4-11, 672 h, time 28 day, read-out: TGI
Outline: (§2)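 MV4-11 cells implanted in mice. Once tumours reached a mean of about 200 mm3, mice were dosed orally once daily for 28 days with vehicle or 25, 50 or 100 mg/kg/day. Tumour size and body weight tracked relative to starting values; final tumour weight also recorded.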

MV4-11 [6] = experiment: Antitumor activity against human MV4-11 cells xenografted in nu/nu mouse assessed as inhibition of tumor growth at 100 mg/kg/day, po administered via gavage for 28 days relative to control; format: functional; conditions: MV4-11, 672 h, time 28 day, read-out: TGI; outline: as §2
BaF3 [7] = experiment: Antiproliferative activity against mouse BaF3 cells transfected with FLT3 ITD mutant harboring AML patient derived LKWEFPRENLEFEVTGSSDNEYFYVDFREYEYD sequence assessed as cell growth inhibition incubated for 72 hrs by CCK-8 assay; format: functional
Outline: (§3)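 Kinase-transformed isogenic BaF3 lines grown in RPMI 1640 with 10% FBS, 2% L-glutamine and pen/strep at 37 °C, 5% CO2. Seeded at 1500-3000 cells/well and treated with a compound concentration series for 72 h. Viability read by CCK8 absorbance at 450 nm.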

[8] = biological target: Mast/stem cell growth factor receptor Kit (Homo sapiens, UniProt P10721); experiment: Inhibition of KIT (unknown origin) assessed as residual activity at 1 uM preincubated for 60 mins followed by ATP addition and measured after 1 hr by ADP-Glo assay relative to control; conditions: time 2.0 hrs
Sequence of Mast/stem cell growth factor receptor Kit (P10721 whole entry): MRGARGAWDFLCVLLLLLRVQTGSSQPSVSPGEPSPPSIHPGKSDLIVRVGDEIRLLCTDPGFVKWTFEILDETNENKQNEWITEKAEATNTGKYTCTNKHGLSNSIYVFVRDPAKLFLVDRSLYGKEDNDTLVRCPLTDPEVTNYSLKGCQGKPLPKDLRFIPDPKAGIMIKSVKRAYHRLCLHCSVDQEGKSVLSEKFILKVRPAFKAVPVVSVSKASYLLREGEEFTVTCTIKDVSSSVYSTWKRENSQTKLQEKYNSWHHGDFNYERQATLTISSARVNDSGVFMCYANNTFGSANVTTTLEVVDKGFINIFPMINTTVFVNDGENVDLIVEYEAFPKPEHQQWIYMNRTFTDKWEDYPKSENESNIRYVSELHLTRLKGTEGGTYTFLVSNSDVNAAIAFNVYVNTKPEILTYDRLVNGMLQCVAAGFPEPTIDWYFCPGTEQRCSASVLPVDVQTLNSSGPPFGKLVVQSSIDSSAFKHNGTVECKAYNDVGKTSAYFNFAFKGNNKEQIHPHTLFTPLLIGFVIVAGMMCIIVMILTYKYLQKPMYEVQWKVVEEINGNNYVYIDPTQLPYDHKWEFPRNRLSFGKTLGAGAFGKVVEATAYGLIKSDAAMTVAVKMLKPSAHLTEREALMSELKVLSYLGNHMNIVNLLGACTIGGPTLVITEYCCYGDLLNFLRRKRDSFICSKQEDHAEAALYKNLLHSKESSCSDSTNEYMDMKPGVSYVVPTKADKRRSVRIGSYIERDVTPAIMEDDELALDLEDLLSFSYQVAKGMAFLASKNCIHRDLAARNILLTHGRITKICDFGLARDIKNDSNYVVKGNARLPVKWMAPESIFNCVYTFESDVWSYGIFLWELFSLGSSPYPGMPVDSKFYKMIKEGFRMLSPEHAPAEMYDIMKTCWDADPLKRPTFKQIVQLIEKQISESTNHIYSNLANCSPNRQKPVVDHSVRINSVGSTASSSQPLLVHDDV

[9] = biological target: Platelet-derived growth factor receptor alpha (Homo sapiens, UniProt P16234); experiment: Inhibition of PDGFRalpha (unknown origin) assessed as residual activity at 1 uM preincubated for 60 mins followed by ATP addition and measured after 1 hr by ADP-Glo assay relative to control; conditions: time 2.0 hrs
Sequence of Platelet-derived growth factor receptor alpha (P16234 whole entry): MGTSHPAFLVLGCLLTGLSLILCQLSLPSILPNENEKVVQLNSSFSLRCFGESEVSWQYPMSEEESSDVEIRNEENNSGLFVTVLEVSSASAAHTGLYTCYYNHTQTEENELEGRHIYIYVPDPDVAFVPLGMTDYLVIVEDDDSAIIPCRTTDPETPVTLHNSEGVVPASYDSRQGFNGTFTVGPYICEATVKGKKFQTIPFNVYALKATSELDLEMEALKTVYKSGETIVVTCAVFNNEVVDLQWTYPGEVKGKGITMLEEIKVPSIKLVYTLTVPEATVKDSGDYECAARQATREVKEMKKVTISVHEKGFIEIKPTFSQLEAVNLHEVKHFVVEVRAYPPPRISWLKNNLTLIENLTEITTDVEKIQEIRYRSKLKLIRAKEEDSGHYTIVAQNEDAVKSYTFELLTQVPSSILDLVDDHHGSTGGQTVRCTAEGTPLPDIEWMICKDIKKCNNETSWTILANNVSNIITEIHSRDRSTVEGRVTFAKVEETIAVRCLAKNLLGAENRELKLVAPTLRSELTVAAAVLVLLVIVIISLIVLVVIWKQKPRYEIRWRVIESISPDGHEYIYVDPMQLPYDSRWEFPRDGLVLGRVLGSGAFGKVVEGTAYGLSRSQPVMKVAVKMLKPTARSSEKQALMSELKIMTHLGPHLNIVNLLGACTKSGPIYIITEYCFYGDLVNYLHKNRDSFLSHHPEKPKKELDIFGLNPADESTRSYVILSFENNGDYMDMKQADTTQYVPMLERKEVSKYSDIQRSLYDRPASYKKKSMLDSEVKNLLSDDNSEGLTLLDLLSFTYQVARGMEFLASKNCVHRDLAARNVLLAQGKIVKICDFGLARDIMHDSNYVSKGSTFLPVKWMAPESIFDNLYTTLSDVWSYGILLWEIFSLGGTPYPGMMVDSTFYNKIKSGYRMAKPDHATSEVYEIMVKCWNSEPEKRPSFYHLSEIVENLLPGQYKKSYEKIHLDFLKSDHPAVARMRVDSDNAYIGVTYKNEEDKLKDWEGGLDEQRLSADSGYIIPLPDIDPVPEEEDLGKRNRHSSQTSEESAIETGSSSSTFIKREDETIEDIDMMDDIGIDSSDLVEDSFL

[10] = biological target: Mitogen-activated protein kinase kinase kinase kinase 1 (Homo sapiens, UniProt Q92918); experiment: Inhibition of HPK1 (unknown origin) assessed as residual activity at 1 uM preincubated for 60 mins followed by ATP addition and measured after 1 hr by ADP-Glo assay relative to control; conditions: time 2.0 hrs
Sequence of Mitogen-activated protein kinase kinase kinase kinase 1 (Q92918 whole entry, looked up): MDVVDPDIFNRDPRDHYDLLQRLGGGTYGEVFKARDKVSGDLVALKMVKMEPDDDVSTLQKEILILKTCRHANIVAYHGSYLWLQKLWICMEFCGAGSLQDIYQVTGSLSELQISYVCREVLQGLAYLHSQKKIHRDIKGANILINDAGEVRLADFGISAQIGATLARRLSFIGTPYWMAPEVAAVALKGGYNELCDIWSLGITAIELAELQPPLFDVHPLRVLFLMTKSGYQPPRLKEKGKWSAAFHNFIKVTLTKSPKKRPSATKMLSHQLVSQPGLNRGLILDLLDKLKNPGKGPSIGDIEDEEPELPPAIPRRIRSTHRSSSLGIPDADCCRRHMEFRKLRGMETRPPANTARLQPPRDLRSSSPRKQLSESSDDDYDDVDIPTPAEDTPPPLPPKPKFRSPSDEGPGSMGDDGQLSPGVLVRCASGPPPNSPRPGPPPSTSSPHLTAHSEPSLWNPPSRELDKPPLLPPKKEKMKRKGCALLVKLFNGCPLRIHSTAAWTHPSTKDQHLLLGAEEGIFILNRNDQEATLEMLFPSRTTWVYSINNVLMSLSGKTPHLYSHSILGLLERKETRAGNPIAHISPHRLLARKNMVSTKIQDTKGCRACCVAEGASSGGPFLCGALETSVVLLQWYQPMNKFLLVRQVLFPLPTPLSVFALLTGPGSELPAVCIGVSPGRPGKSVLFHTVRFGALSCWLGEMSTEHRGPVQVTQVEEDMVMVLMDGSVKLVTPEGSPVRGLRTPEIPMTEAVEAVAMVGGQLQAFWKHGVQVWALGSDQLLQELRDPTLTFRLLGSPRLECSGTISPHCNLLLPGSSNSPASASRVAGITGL

[11] = biological target: Macrophage colony-stimulating factor 1 receptor (Homo sapiens, UniProt P07333); experiment: Inhibition of CSF1R (unknown origin) preincubated for 60 mins followed by ATP addition and measured after 1 hr by ADP-Glo assay
Sequence of Macrophage colony-stimulating factor 1 receptor (P07333 whole entry, the tested form may be a part): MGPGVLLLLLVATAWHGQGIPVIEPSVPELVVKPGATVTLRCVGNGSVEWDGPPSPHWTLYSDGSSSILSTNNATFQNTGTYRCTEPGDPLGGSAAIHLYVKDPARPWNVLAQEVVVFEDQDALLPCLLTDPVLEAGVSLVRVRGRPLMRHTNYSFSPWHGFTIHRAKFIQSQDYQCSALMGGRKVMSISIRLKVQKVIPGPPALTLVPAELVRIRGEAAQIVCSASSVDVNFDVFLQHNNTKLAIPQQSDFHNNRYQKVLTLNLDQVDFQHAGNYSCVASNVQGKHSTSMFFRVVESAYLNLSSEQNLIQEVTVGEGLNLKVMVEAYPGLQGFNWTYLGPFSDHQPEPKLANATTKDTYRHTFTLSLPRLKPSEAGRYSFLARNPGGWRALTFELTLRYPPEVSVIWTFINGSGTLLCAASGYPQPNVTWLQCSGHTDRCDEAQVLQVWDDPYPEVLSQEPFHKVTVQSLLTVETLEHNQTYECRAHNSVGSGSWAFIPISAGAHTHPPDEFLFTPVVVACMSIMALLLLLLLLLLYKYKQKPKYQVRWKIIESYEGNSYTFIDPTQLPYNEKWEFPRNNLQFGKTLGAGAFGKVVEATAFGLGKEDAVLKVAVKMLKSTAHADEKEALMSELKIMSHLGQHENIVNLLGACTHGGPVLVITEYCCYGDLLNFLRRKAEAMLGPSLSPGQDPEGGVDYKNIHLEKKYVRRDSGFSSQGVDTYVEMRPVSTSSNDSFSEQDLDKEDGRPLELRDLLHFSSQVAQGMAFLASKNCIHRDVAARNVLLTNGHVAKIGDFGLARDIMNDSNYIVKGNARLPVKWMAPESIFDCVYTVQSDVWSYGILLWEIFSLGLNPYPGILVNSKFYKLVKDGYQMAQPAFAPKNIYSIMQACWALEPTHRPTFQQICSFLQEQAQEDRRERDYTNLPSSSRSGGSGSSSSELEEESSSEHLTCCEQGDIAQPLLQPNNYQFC

BaF3 [12] = experiment: Antiproliferative activity against mouse BaF3 cells transfected with TEL fused PDGFRalpha assessed as cell growth inhibition incubated for 72 hrs by CCK-8 assay; format: functional; outline: as §3
MOLM-13 [13] = experiment: Inhibition of AKT phosphorylation at Ser473 residue in human MOLM-13 cells harboring FLT3-ITD mutant incubated for 4 hrs by Western blot analysis; format: cell-based; conditions: dose 0.01-3 µM
Outline: (§4)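 Cells were exposed to the compound at a series of concentrations for 4 h, and whole-cell lysates were analysed by Western blot. MV4-11 cells were grown in IMDM with 10% FBS. MOLM13 and MOLM14 cells were grown in RPMI 1640 with 10% FBS. All cultures were kept at 37 °C with 5% CO2.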

MOLM-14 [14] = experiment: Inhibition of AKT phosphorylation at Ser473 residue in human MOLM-14 cells harboring FLT3-ITD mutant incubated for 4 hrs by Western blot analysis; format: cell-based; conditions: dose 0.01-3 µM; outline: as §4
MV4-11 [15] = experiment: Inhibition of AKT phosphorylation at Ser473 residue in human MV4-11 cells harboring FLT3-ITD mutant incubated for 4 hrs by Western blot analysis; format: cell-based; conditions: dose 0.01-3 µM; outline: as §4
MOLM-13 [16] = experiment: Inhibition of AKT phosphorylation at Thr308 residue in human MOLM-13 cells harboring FLT3-ITD mutant incubated for 4 hrs by Western blot analysis; format: cell-based; conditions: dose 0.01-3 µM; outline: as §4
MV4-11 [17] = experiment: Downregulation of c-Myc protein expression in human MV4-11 cells harboring FLT3-ITD mutant incubated for 4 hrs by Western blot analysis; format: functional, cell-based; conditions: dose 0.01-3 µM; outline: as §4
MOLM-13 [18] = experiment: Induction of cell cycle arrest in human MOLM-13 cells harboring FLT3-ITD mutant assessed as accumulation of cells at G0/G1 phase at 0.1 uM incubated for 12 hrs by RNase/PI staining based flow cytometry analysis; format: functional
MOLM-13 [19] = experiment: Induction of apoptosis in human MOLM-13 cells harboring FLT3-ITD mutant assessed as increase in cleaved PARP level incubated for 24 hrs by Western blot analysis; format: functional, cell-based; conditions: dose 0.1-3 µM
MOLM-14 [20] = experiment: Induction of apoptosis in human MOLM-14 cells harboring FLT3-ITD mutant assessed as increase in cleaved PARP level incubated for 24 hrs by Western blot analysis; format: functional, cell-based; conditions: dose 0.1-3 µM
MOLM-13 [21] = experiment: Induction of apoptosis in human MOLM-13 cells harboring FLT3-ITD mutant assessed as increase in cleaved caspase-3 level incubated for 24 hrs by Western blot analysis; format: functional, cell-based; conditions: dose 0.1-3 µM

CC(=O)Nc1cc(Oc2ccc(NC(=O)Cc3ccccc3C(F)(F)F)cc2)ncn1
AUC(0-t) [1]: 1560 ng·h/mL
clearance [2]: 11.7 mL/min/kg
Vz [3]: 1.5 L/kg
Cmax [4]: 3630 ng/mL
inhibition in vivo at 50 mg/kg/day (MV4-11 [5]): 68%
inhibition in vivo at 100 mg/kg/day (MV4-11 [6]): 80%
GI50 (BaF3 [7]): 82 nM
Activity [8]: 0.05%
Activity [9]: 3.3%
Activity [10]: 0.6%
IC50 [11]: 212 nM
GI50 (BaF3 [12]): 7 nM
inhibition (MOLM-13 [13]): Dose-Dependent Effect
inhibition (MOLM-14 [14]): Dose-Dependent Effect
inhibition (MV4-11 [15]): Dose-Dependent Effect
inhibition (MOLM-13 [16]): Dose-Dependent Effect
Activity (MV4-11 [17]): Dose-Dependent Effect
Activity (MOLM-13 [18]): Active
Activity (MOLM-13 [19]): Dose-Dependent Effect
Activity (MOLM-14 [20]): Dose-Dependent Effect
Activity (MOLM-13 [21]): Dose-Dependent Effect
